Our source for the IC50 values is ChEMBL document CHEMBL4316595, “Synthesis and structure-activity relationship studies of parthenolide derivatives as potential anti-triple negative breast cancer agents” (Eur J Med Chem, 2019).

For the test, the system named is MDA-MB-231. Kind of test: Antiproliferative activity against human MDA-MB-231 cells measured after 72 hrs by MTT assay. The format is functional, cell-based. As to conditions: MDA-MB-231, 72 h. In a few lines:
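MTT antiproliferation assay on human breast cancer lines MDA-MB-231, SUM-159, MCF-7 and Bcap-37 and on mouse 4T1 breast cancer cells. IC50 values were taken from the MTT read-out. Adriamycin served as the positive control.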

pIC50: −log10 of the molar value.

`C=C1C(=O)O[C@H]2[C@H]1CC/C(COC(=O)/C(=C/c1cc(OC)ccc1OC)c1ccc(F)cc1)=C\CC[C@@]1(C)O[C@@H]21`: the pIC50 (usually the IC50 on a negative log10 scale, so that one unit is a factor of ten) is 5.71. In turn, `C=C1C(=O)O[C@H]2[C@H]1CC/C(COC(=O)CCc1c(OC)cccc1OC)=C\CC[C@@]1(C)O[C@@H]21` showed a pIC50 of 5.64.

`C=C1C(=O)O[C@H]2[C@H]1CC/C(COC(=O)CCc1cc(OC)ccc1OC)=C\CC[C@@]1(C)O[C@@H]21` gave a pIC50 of 5.73.

For `C=C1C(=O)O[C@H]2[C@H]1CC/C(COC(=O)/C=C/c1ccc(C#N)cc1)=C\CC[C@@]1(C)O[C@@H]21`, the pIC50 is 5.74.

On to `C=C1C(=O)O[C@H]2[C@H]1CC/C(COC(=O)/C=C/c1cc(OC)c(OC)cc1OC)=C\CC[C@@]1(C)O[C@@H]21`, for which the pIC50 is 5.99.

`C=C1C(=O)O[C@H]2[C@H]1CC/C(COC(=O)c1c(OC)cccc1OC)=C\CC[C@@]1(C)O[C@@H]21` showed a negative-log IC50 (pIC50) of 5.45.

`C=C1C(=O)O[C@H]2[C@H]1CC/C(COC(=O)/C=C/c1ccc(O)cc1)=C\CC[C@@]1(C)O[C@@H]21` gave a pIC50 of 5.72. This pIC50 lies 0.27 log units higher than the previous one.

`C=C1C(=O)O[C@H]2[C@H]1CC/C(COC(=O)/C=C/c1ccc(OC)cc1)=C\CC[C@@]1(C)O[C@@H]21` had a pIC50 of 5.76. `C=C1C(=O)O[C@H]2[C@H]1CC/C(COC(=O)/C=C/c1ccc([N+](=O)[O-])cc1)=C\CC[C@@]1(C)O[C@@H]21` showed a pIC50 of 5.71. This pIC50 and that of the molecule before are within 0.2 log units of each other. The same measure for `C=C1C(=O)O[C@H]2[C@H]1CC/C(COC(=O)/C=C/c1c(Cl)cccc1Cl)=C\CC[C@@]1(C)O[C@@H]21`: 5.80; for `C=C1C(=O)O[C@H]2[C@H]1CC/C(COC(=O)/C(=C/c1cc(OC)ccc1OC)CCC)=C\CC[C@@]1(C)O[C@@H]21`: 5.12; for `C=C1C(=O)O[C@H]2[C@H]1CC/C(COC(=O)/C=C/c1cccs1)=C\CC[C@@]1(C)O[C@@H]21`: 5.74. `C=C1C(=O)O[C@H]2[C@H]1CC/C(COC(=O)/C(=C/c1cc(OC)ccc1OC)c1ccc(Cl)cc1)=C\CC[C@@]1(C)O[C@@H]21`: the pIC50 was 5.69. The same measure for `C=C1C(=O)O[C@H]2[C@H]1CC/C(COC(=O)/C=C/c1cccc(Cl)c1)=C\CC[C@@]1(C)O[C@@H]21`: 5.75; for `C=C1C(=O)O[C@H]2[C@H]1CC/C(COC(=O)/C=C/c1ccc(C(F)(F)F)cc1)=C\CC[C@@]1(C)O[C@@H]21`: 5.60; for `C=C1C(=O)O[C@H]2[C@H]1CC/C(COC(=O)/C=C/c1ccc(OCC)cc1)=C\CC[C@@]1(C)O[C@@H]21`: 5.80.

As to `C=C1C(=O)O[C@H]2[C@H]1CC/C(COC(=O)/C(C)=C/c1cc(OC)ccc1OC)=C\CC[C@@]1(C)O[C@@H]21`, the pIC50 was 5.75. The same measure for `C=C1C(=O)O[C@H]2[C@H]1CC/C(COC(=O)/C=C/c1ccccc1Cl)=C\CC[C@@]1(C)O[C@@H]21`: 5.85.

For the molecule `C=C1C(=O)O[C@H]2[C@H]1CC/C(COC(=O)/C=C/c1cccnc1)=C\CC[C@@]1(C)O[C@@H]21`, the pIC50 is 5.49.

In turn, `COc1cccc(OC)c1/C=C/C(=O)OC/C1=C/CC[C@@]2(C)O[C@H]2[C@H]2OC(=O)[C@@H](C)[C@@H]2CC1` gave a pIC50 of 5.12. Molecule `C=C1C(=O)O[C@H]2[C@H]1CC/C(COC(=O)/C=C/c1ccc(C(C)C)cc1)=C\CC[C@@]1(C)O[C@@H]21` showed a negative logarithm of the IC50 (pIC50) of 5.88. The same measure for `C=C1C(=O)O[C@H]2[C@H]1CC/C(COC(=O)/C=C/c1cccc(Br)c1)=C\CC[C@@]1(C)O[C@@H]21`: 5.79; for `C=C1C(=O)O[C@H]2[C@H]1CC/C(COC(=O)/C(C#N)=C/c1cc(OC)ccc1OC)=C\CC[C@@]1(C)O[C@@H]21`: 5.63; for `C=C1C(=O)O[C@H]2[C@H]1CC/C(COC(=O)/C=C/c1ccc(C)cc1)=C\CC[C@@]1(C)O[C@@H]21`: 5.64.
